In assay [1] the target is T1, Serine/threonine-protein kinase ATR (Homo sapiens, UniProt Q13535). The assay can be described thus: Inhibition of full length recombinant ATR after 24 hrs by radiometric phosphate incorporation assay. The method in brief:
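Radiometric [γ-33P]ATP incorporation into target peptide. Full-length ATR and ATM were made in-house; DNA-PK was purchased. Kinase, buffer and peptide were premixed, then compound was added in DMSO (7% final DMSO). Reactions started with ATP at 25 °C and were stopped with phosphoric acid (100 mM final) plus ATP (0.66 μM final). Peptide was captured on phosphocellulose, washed, and scintillation-counted.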

The target of assay [2] is Serine-protein kinase ATM (Homo sapiens, UniProt Q13315). The assay can be described thus: Inhibition of full length recombinant ATM after 24 hrs by radiometric phosphate incorporation assay.
Assay [3] has as its target DNA-dependent protein kinase catalytic subunit (Homo sapiens, UniProt P78527). The assay can be described thus: Inhibition of DNAPK after 2 hrs by radiometric phosphate incorporation assay.
Assay [4] concerns the target T1, Serine/threonine-protein kinase ATR. The assay can be described thus: Inhibition of ATR in human HT-29 cells assessed as hydroxyurea-induced phosphorylation of H2AX by immunofluorescence microscopy. It is filed as cell-based.

Where only a bound is given, the exact number is not on record here.

T1 sequence (Q13535 whole entry): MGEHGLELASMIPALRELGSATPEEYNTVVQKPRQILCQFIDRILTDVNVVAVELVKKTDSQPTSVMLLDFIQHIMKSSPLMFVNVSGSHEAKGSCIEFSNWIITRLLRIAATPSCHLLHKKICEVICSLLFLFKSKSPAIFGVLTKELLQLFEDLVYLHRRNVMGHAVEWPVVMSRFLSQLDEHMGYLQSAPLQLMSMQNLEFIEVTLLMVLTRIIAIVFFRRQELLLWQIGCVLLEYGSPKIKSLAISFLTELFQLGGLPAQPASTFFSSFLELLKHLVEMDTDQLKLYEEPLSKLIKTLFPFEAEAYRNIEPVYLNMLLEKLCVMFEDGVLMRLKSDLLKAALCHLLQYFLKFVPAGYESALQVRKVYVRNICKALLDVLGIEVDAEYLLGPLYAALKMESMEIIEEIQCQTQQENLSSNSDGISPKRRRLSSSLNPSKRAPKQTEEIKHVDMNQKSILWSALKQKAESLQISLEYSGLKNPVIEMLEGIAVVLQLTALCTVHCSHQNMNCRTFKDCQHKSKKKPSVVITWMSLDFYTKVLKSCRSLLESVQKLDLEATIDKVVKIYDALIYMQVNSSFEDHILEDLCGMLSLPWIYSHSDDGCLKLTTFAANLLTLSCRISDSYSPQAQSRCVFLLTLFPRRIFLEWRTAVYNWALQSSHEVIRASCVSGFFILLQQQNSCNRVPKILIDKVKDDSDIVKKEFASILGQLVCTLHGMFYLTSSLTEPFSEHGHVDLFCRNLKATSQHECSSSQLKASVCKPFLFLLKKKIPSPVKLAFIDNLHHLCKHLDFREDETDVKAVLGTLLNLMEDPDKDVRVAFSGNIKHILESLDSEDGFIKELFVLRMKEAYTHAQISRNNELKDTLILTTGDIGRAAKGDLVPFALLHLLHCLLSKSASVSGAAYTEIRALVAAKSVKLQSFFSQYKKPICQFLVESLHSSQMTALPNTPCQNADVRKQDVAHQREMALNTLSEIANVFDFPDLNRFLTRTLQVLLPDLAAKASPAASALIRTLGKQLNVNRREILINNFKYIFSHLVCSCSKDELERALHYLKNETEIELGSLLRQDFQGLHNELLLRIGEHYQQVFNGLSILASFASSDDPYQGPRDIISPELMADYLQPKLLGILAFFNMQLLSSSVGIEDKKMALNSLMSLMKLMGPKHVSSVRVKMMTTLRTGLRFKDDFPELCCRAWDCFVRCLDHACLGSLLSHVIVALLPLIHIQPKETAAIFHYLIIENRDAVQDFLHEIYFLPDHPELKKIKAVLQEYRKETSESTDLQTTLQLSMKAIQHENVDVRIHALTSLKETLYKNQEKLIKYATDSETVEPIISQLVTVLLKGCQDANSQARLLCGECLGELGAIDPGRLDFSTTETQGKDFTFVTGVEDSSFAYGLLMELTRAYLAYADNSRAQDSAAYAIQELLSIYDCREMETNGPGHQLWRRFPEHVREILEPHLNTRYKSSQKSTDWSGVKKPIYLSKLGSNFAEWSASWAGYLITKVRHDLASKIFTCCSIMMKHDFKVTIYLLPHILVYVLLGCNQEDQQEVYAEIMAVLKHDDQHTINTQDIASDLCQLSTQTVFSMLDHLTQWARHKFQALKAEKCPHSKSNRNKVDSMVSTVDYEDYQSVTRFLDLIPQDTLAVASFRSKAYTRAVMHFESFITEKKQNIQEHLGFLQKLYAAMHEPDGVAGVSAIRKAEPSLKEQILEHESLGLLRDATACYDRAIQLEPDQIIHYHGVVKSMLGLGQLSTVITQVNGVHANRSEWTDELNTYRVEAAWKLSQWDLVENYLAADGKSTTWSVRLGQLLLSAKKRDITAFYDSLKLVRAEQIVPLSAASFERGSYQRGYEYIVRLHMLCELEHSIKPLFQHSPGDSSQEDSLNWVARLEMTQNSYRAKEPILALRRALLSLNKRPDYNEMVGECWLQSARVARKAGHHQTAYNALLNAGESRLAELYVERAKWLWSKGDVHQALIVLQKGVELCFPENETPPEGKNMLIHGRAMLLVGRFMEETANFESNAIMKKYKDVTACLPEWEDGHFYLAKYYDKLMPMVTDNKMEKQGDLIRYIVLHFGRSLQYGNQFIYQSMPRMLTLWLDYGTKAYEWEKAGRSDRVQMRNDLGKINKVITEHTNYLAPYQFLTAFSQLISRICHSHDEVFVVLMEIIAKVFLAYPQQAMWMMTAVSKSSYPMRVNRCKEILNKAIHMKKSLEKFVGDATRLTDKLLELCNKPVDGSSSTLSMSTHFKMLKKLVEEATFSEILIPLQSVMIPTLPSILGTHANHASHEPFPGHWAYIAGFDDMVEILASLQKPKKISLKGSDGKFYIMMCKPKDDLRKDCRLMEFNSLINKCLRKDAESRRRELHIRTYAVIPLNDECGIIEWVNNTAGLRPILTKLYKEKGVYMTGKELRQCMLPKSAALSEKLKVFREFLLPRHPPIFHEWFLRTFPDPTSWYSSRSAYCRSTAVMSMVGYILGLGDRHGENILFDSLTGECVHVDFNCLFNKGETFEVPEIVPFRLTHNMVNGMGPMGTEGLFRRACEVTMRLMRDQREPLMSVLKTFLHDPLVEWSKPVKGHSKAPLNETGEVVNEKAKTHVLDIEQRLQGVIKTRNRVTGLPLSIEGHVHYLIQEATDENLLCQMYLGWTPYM

By IC50 is commonly meant the concentration at which inhibition is half-maximal. `Nc1ncc(-c2ccc(C(=O)N3CCC3)cc2)nc1C(=O)Nc1ccccc1`: the IC50 in assay [1] is 0.1 µM; in assay [2] it was more than 8 µM; in assay [3], more than 8 µM; in assay [4] it was 1 µM.
As to `CC(C)(C)S(=O)(=O)c1ccc(-c2cnc(N)c(C(=O)Nc3ccccc3)n2)cc1`, the IC50 in assay [1] is 0.006 µM; in assay [2] it was more than 8 µM; in assay [3], more than 8 µM; in assay [4], 1 µM.
`COc1cc2c(c(OC)c1OC)-c1c(cc3c(c1OC)OCO3)CC(C)C(C)C2` (stereo not given) [SCHISANDRIN B]: the values for the half-maximal inhibitory concentration (IC50) in assay [1] and in assay [2] were 7.2 µM and 1740 µM, respectively.
Consider `Nc1nccnc1C(=O)Nc1ccccc1`, for which the 50% inhibitory concentration (IC50) is 7.1 µM in assay [1], more than 8 µM in assay [2] and more than 8 µM in assay [3].
Take `CS(=O)(=O)c1ccc(-c2cnc(N)c(-c3nc4ccccc4[nH]3)n2)cc1`: the results for the IC50 in assay [1], in assay [2] and in assay [3] were 0.03 µM, 0.38 µM and 2.1 µM, respectively.
As to `Nc1ncc(-c2ccc(C(=O)N3CCCCC3)cc2)nc1C(=O)Nc1ccccc1`, the IC50 in assay [1] was 0.026 µM; in assay [2] it was more than 8 µM; in assay [3], more than 8 µM; in assay [4], 6.5 µM.
`CN(C)C(=O)c1ccc(-c2cnc(N)c(C(=O)Nc3ccccc3)n2)cc1`: the IC50 was 0.054 µM in assay [1], more than 8 µM in assay [2], more than 8 µM in assay [3] and 2 µM in assay [4].
`CCC(C)S(=O)(=O)c1ccc(-c2cnc(N)c(C(=O)Nc3ccccc3)n2)cc1` (stereo not given): the IC50 is 0.01 µM in assay [1], 6.6 µM in assay [2], more than 8 µM in assay [3] and 1.6 µM in assay [4].
`CCCS(=O)(=O)c1ccc(-c2cnc(N)c(C(=O)Nc3ccccc3)n2)cc1`: the concentration for half-maximal inhibition (IC50) is 0.014 µM in assay [1], 5.4 µM in assay [2], more than 8 µM in assay [3] and 2 µM in assay [4].
On to `Nc1ncc(Br)nc1C(=O)Nc1ccccc1`, for which the IC50 in assay [1] was 5.2 µM; in assay [2] it was more than 8 µM; in assay [3] it was more than 8 µM.
For `COc1cccc(-c2cnc(N)c(C(=O)Nc3ccccc3)n2)c1`, the IC50 was 2.2 µM in assay [1], more than 8 µM in assay [2] and 4.2 µM in assay [3].
The corresponding values for `CS(=O)(=O)c1ccc(-c2cnc(N)c(C(=O)NC3CCCCC3)n2)cc1` are 3.56 µM, more than 8 µM and more than 8 µM.
For the compound `Nc1ncc(-c2ccncc2)nc1C(=O)Nc1ccccc1`, the IC50 in assay [1] was 0.64 µM; in assay [2], more than 8 µM; in assay [3], 5 µM.
The corresponding values for `Nc1ncc(C2CCCCC2)nc1C(=O)Nc1ccccc1` are 3 µM, more than 8 µM and more than 8 µM.
For `Nc1ncc(-c2ccc(Cl)cc2)nc1C(=O)Nc1ccccc1`, the IC50 is 2.4 µM in assay [1], more than 8 µM in assay [2] and more than 8 µM in assay [3].
On to `Cc1ccc(-c2cnc(N)c(C(=O)Nc3ccccc3)n2)cc1`, for which the half-inhibitory concentration (IC50) was 1.7 µM in assay [1], more than 8 µM in assay [2] and more than 8 µM in assay [3].
For the compound `Nc1ncc(-c2ccc(O)cc2)nc1C(=O)Nc1ccccc1`, the IC50 in assay [1] was 0.32 µM; in assay [2] it was 5.8 µM; in assay [3], 1.8 µM.
On to `Cc1ccccc1-c1cnc(N)c(C(=O)Nc2ccccc2)n1`, for which the IC50 is 1.4 µM in assay [1], more than 8 µM in assay [2] and 1.4 µM in assay [3].
On to `Nc1ncc(-c2ccc(S(=O)(=O)[C@@H]3CCOC3)cc2)nc1C(=O)Nc1ccccc1`, for which the concentration for half-maximal inhibition (IC50) in assay [1] was determined as 0.01 µM; in assay [2], 5 µM; in assay [3], 4.4 µM; in assay [4], 0.46 µM.
For `COc1ccccc1-c1cnc(N)c(C(=O)Nc2ccccc2)n1`, the IC50 in assay [1] was 0.74 µM; in assay [2] it was more than 8 µM; in assay [3] it was more than 8 µM.
Consider `CS(=O)(=O)c1ccc(-c2cnc(N)c(-c3nc4ccccc4s3)n2)cc1`, for which the values for the IC50 in assay [1], in assay [2] and in assay [3] were 0.022 µM, 0.72 µM and 2.9 µM, respectively.
For the compound `CS(=O)(=O)c1ccc(-c2cnc(N)c(-c3nc4ccccc4o3)n2)cc1`, the figures for the IC50 in assay [1], in assay [2] and in assay [3] were 0.036 µM, 0.84 µM and 1.4 µM, respectively.
The like results for `N#Cc1ccccc1-c1cnc(N)c(C(=O)Nc2ccccc2)n1` were, in that order, 0.024 µM, 0.32 µM and 0.72 µM.
The corresponding values for `Nc1ncc(-c2cccc(Cl)c2)nc1C(=O)Nc1ccccc1` are 1.6 µM, more than 8 µM and more than 8 µM.
`Nc1ncc(-c2ccccc2O)nc1C(=O)Nc1ccccc1`: the 50% inhibitory concentration (IC50) in assay [1] was 2.4 µM; in assay [2] it was more than 8 µM; in assay [3] it was more than 8 µM.
With `CS(=O)(=O)c1ccccc1-c1cnc(N)c(C(=O)Nc2ccccc2)n1`, the IC50 in assay [1] is 1.3 µM; in assay [2], more than 8 µM; in assay [3], more than 8 µM.
Consider `CS(=O)(=O)c1ccc(-c2cnc(N)c(C(=O)Nc3ccccc3)n2)cc1`, for which the values for the IC50 in assay [1], in assay [2] and in assay [3] were 0.026 µM, more than 8 µM and 4.4 µM, respectively.
On to `COc1ccc(-c2cnc(N)c(C(=O)Nc3ccccc3)n2)cc1`, for which the concentration for half-maximal inhibition (IC50) in assay [1] was 1.5 µM; in assay [2], more than 8 µM; in assay [3] it was 6.6 µM.
In the case of `Nc1ncc(-c2cccc(O)c2)nc1C(=O)Nc1ccccc1`, the half-inhibitory concentration (IC50) in assay [1] was 0.54 µM; in assay [2], more than 8 µM; in assay [3], 2.2 µM.
The corresponding values for `N#Cc1cccc(-c2cnc(N)c(C(=O)Nc3ccccc3)n2)c1` are 0.4 µM, more than 8 µM and 2.2 µM.
In the case of `CS(=O)(=O)c1ccc(-c2cnc(N)c(-c3cc4ccccc4[nH]3)n2)cc1`, the results for the IC50 in assay [1], in assay [2] and in assay [3] were 0.023 µM, 0.12 µM and 2.4 µM, respectively.
The like results for `CS(=O)(=O)c1cccc(-c2cnc(N)c(C(=O)Nc3ccccc3)n2)c1` were, in that order, 0.34 µM, 6.6 µM and 0.74 µM.
In the case of `N#Cc1ccc(-c2cnc(N)c(C(=O)Nc3ccccc3)n2)cc1`, the values for the concentration for half-maximal inhibition (IC50) in assay [1], in assay [2] and in assay [3] were 0.18 µM, more than 8 µM and more than 8 µM, respectively.
For `Cc1cccc(-c2cnc(N)c(C(=O)Nc3ccccc3)n2)c1`, the IC50 was 0.56 µM in assay [1], more than 8 µM in assay [2] and more than 8 µM in assay [3].
As for `Nc1ncc(-c2ccccc2Cl)nc1C(=O)Nc1ccccc1`, the half-maximal inhibitory concentration (IC50) is 0.7 µM in assay [1], more than 8 µM in assay [2] and 3.8 µM in assay [3].
The like results for `C[S+]([O-])c1ccccc1-c1cnc(N)c(C(=O)Nc2ccccc2)n1` (stereo not given) were, in that order, 0.13 µM, 3 µM and 2 µM.
`NC(=O)c1ccc(-c2cnc(N)c(C(=O)Nc3ccccc3)n2)cc1`: the half-maximal inhibitory concentration (IC50) in assay [1] was determined as 0.11 µM; in assay [2], 2.9 µM; in assay [3], 1.2 µM.
For `O=c1cc(N2CCOCC2)oc2c1ccc1ccccc12`, the half-maximal inhibitory concentration (IC50) in assay [1] and in assay [2] was more than 100 µM each time.
With `CNC(=O)c1ccc(-c2cnc(N)c(C(=O)Nc3ccccc3)n2)cc1`, the IC50 in assay [1] was 0.18 µM; in assay [2] it was 2.6 µM; in assay [3], 7 µM.
`Nc1ncc(C2=CCCCC2)nc1C(=O)Nc1ccccc1`: the IC50 is 2.1 µM in assay [1], more than 8 µM in assay [2] and more than 8 µM in assay [3].

The values above are taken from ChEMBL document CHEMBL1765064, “Discovery of potent and selective inhibitors of ataxia telangiectasia mutated and Rad3 related (ATR) protein kinase as potential anticancer agents” (J Med Chem, 2011).
